What was measured:
[1] = tested on: Escherichia coli; experiment: Antibacterial activity against Escherichia coli DSM1103 assessed as reduction in microbial growth preincubated for 60 mins under dark condition and measured after 20 to 24 hrs at room temperature by muller hinton broth based dilution assay; type: functional; settings: time 20-24 hrs
How it was run: (§1)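 Bacteria grown overnight at 37 °C for 15−18 h in the dark, then set to 0.5 McFarland (read at 600 nm) and diluted 1:50 in Müller-Hinton broth to (2–8) × 10⁵ CFU/mL. Dark plate held at room temperature, then incubated at 37 °C. After 20−24 h, turbidity was read against the untreated growth control, with blanks subtracted. Compounds tested at ≥10 concentrations in biological triplicate.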

[2] = tested on: AGS; experiment: Photo index, ratio of EC50 for human AGS cells killed in the absence of light to EC50 for human AGS cells killed after irradiation; type: functional
How it was run: (§2)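 SRB assay: cells seeded in Opti-MEM with 2.4% FCS, treated 24 h later with 0.3–25.0 μM, medium replaced after 24 h. Duplicate plates were irradiated with blue light (468 nm, 9.3 J/cm²) or green light (519 nm, 30.0 J/cm²), or kept dark, then held 48 h at 37 °C, 5% CO₂. EC50 from Hill fit; photoindex = EC50 dark / EC50 irradiated.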

[3] = tested on: T-24; experiment: Phototoxicity against human T24 cells assessed as reduction in cell growth preincubated with compound for 24 hrs followed by blue light irradiation at 468 nm for 7 mins 30 sec and measured after 48 hrs by SRB assay; type: functional, cell-based; settings: T-24, light or radiation study
How it was run: (§3)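 Cells (A549 2000, AGS 2500, T24 1500 per well) seeded in Opti-MEM with 2.4% FCS. After 24 h, treated with 25.0−0.3 μM (six levels). After another 24 h, medium was replaced and cells got blue light (468±27 nm, 9.3 J/cm²). Held 48 h at 37 °C, 5% CO2, then TCA-fixed and SRB-stained, read at 540 nm. EC50 from variable-slope fit with 95% CI.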

[4] = tested on: AGS; experiment: Phototoxicity against human AGS cells assessed as reduction in cell growth preincubated with compound for 24 hrs followed by blue light irradiation at 468 nm for 7 mins 30 sec and measured after 48 hrs by SRB assay; type: functional, cell-based; settings: light or radiation study; how it was run: as §3
[5] = tested on: A549; experiment: Phototoxicity against human A549 cells assessed as reduction in cell growth preincubated with compound for 24 hrs under dark condition and measured after 48 hrs by SRB assay; type: functional, cell-based; settings: A549, light or radiation study
How it was run: (§4)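 Dark control plate processed the same way: cells (A549 2000, AGS 2500, T24 1500 per well) in Opti-MEM with 2.4% FCS, dosed at 25.0−0.3 μM 24 h after seeding. Medium renewed after 24 h, then 48 h further at 37 °C, 5% CO2 without light. SRB read-out at 540 nm after TCA fixation. EC50 with 95% CI from variable-slope fit.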

[6] = tested on: Escherichia coli; experiment: Antibacterial activity against Escherichia coli DSM1103 assessed as reduction in microbial growth preincubated for 60 mins under dark condition followed by 428 nm light irradiation and measured after 20 to 24 hrs by muller hinton broth based dilution assay; type: functional; settings: DSM1103, light or radiation study, time 21-25 hrs
How it was run: (§5)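 PhotoMIC (modified EUCAST broth microdilution): 0.5 McFarland suspensions diluted 1:50 in Mueller-Hinton broth (bacteria, 2–8 × 10⁵ CFU/mL) or 1:10 in double-strength RPMI-1640 (yeast, 0.5–2.5 × 10⁵ CFU/mL); ≥10 concentrations, biological triplicates; 60 min dark preincubation, then 30 J/cm² irradiation or dark duplicate plate; 37 °C, 20–24 h; turbidity versus growth control, blanks subtracted.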

[7] = tested on: T-24; experiment: Phototoxicity against human T24 cells assessed as reduction in cell growth preincubated with compound for 24 hrs under dark condition and measured after 48 hrs by SRB assay; type: functional, cell-based; settings: T-24, light or radiation study; how it was run: as §4
[8] = tested on: Staphylococcus aureus; experiment: Antibacterial activity against Staphylococcus aureus DSM1104 assessed as reduction in microbial growth preincubated for 60 mins under dark condition followed by 530 nm light irradiation and measured after 20 to 24 hrs by muller hinton broth based dilution assay; type: functional; settings: DSM1104, light or radiation study, time 21-25 hrs; how it was run: as §5
[9] = tested on: Escherichia coli; experiment: Antibacterial activity against Escherichia coli DSM1103 assessed as reduction in microbial growth preincubated for 60 mins under dark condition followed by 530 nm light irradiation and measured after 20 to 24 hrs by muller hinton broth based dilution assay; type: functional; settings: DSM1103, light or radiation study, time 21-25 hrs; how it was run: as §5
[10] = tested on: Escherichia coli; experiment: Antibacterial activity against Escherichia coli DSM1103 assessed as reduction in microbial growth preincubated for 60 mins under dark condition followed by 478 nm light irradiation and measured after 20 to 24 hrs by muller hinton broth based dilution assay; type: functional; settings: DSM1103, light or radiation study, time 21-25 hrs; how it was run: as §5
[11] = tested on: Staphylococcus aureus; experiment: Antibacterial activity against Staphylococcus aureus DSM1104 assessed as reduction in microbial growth preincubated for 60 mins under dark condition and measured after 20 to 24 hrs at room temperature by muller hinton broth based dilution assay; type: functional; settings: time 20-24 hrs; how it was run: as §1
[12] = tested on: Staphylococcus aureus; experiment: Antibacterial activity against Staphylococcus aureus DSM1104 assessed as reduction in microbial growth preincubated for 60 mins under dark condition followed by 478 nm light irradiation and measured after 20 to 24 hrs by muller hinton broth based dilution assay; type: functional; settings: DSM1104, light or radiation study, time 21-25 hrs; how it was run: as §5
[13] = tested on: A549; experiment: Phototoxicity against human A549 cells assessed as reduction in cell growth preincubated with compound for 24 hrs followed by blue light irradiation at 468 nm for 7 mins 30 sec and measured after 48 hrs by SRB assay; type: functional, cell-based; settings: A549, light or radiation study; how it was run: as §3
[14] = tested on: Candida albicans; experiment: Antifungal activity against Candida albicans 501670 assessed as reduction in microbial growth preincubated for 60 mins under dark condition followed by 428 nm light irradiation and measured after 20 to 24 hrs by RPMI-1640 based dilution assay; settings: Candida albicans, 501670, light or radiation study
[15] = tested on: Candida albicans; experiment: Antifungal activity against Candida albicans 501670 assessed as reduction in microbial growth preincubated for 60 mins under dark condition followed by 530 nm light irradiation and measured after 20 to 24 hrs by RPMI-1640 based dilution assay; settings: Candida albicans, 501670, light or radiation study
[16] = tested on: AGS; experiment: Phototoxicity against human AGS cells assessed as reduction in cell growth preincubated with compound for 24 hrs under dark condition and measured after 48 hrs by SRB assay; type: functional, cell-based; settings: light or radiation study; how it was run: as §4
[17] = tested on: A549; experiment: Photo index, ratio of EC50 for human A549 cells killed in the absence of light to EC50 for human A549 cells killed after irradiation; type: functional; how it was run: as §2
[18] = tested on: Candida albicans; experiment: Antifungal activity against Candida albicans 501670 assessed as reduction in microbial growth preincubated for 60 mins under dark condition followed by 478 nm light irradiation and measured after 20 to 24 hrs by RPMI-1640 based dilution assay; settings: Candida albicans, 501670, light or radiation study
[19] = tested on: T-24; experiment: Photo index, ratio of EC50 for human T24 cells killed in the absence of light to EC50 for human T24 cells killed after irradiation; type: functional; how it was run: as §2
[20] = tested on: Candida albicans; experiment: Antifungal activity against Candida albicans 501670 assessed as reduction in microbial growth preincubated for 60 mins under dark condition and measured after 20 to 24 hrs at room temperature by RPMI-1640 based dilution assay
[21] = tested on: Staphylococcus aureus; experiment: Antibacterial activity against Staphylococcus aureus DSM1104 assessed as reduction in microbial growth preincubated for 60 mins under dark condition followed by 428 nm light irradiation and measured after 20 to 24 hrs by muller hinton broth based dilution assay; type: functional; settings: DSM1104, light or radiation study, time 21-25 hrs; how it was run: as §5
[22] = tested on: Staphylococcus aureus; experiment: Antibacterial activity against Staphylococcus aureus DSM1104 assessed as reduction in microbial growth preincubated for 60 mins under dark condition followed by 428 to 530 nm light irradiation and measured after 20 to 24 hrs by muller hinton broth based dilution assay; type: functional; settings: DSM1104, light or radiation study, time 21-25 hrs
How it was run: (§6)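 Bacterial inoculum set to 0.5 McFarland (600 nm) and diluted 1:50 in Müller-Hinton broth to (2–8) × 10⁵ CFU/mL. After 60 min dark preincubation the plate received H = 30 J/cm² from LED panels (468±27, 519±33, 478±22 or 523±33 nm). Incubated at 37 °C in the dark for 20−24 h. Turbidity read against growth control, blanks subtracted. ≥10 concentrations, biological triplicate.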

[23] = tested on: Escherichia coli; experiment: Antibacterial activity against Escherichia coli DSM1103 assessed as reduction in microbial growth preincubated for 60 mins under dark condition followed by 428 to 530 nm light irradiation and measured after 20 to 24 hrs by muller hinton broth based dilution assay; type: functional; settings: DSM1103, light or radiation study, time 21-25 hrs; how it was run: as §6
[24] = tested on: Candida albicans; experiment: Antifungal activity against Candida albicans 501670 assessed as reduction in microbial growth preincubated for 60 mins under dark condition followed by 428 to 530 nm light irradiation and measured after 20 to 24 hrs by muller hinton broth based dilution assay; type: functional; settings: Candida albicans, 501670, light or radiation study; in the assay text read “RPMI-1640” for “muller hinton broth”; time 21-25 hrs
How it was run: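 Yeast set to 0.5 McFarland (530 nm), diluted 1:10 in double-strength RPMI-1640 to (0.5−2.5) × 10⁵ CFU/mL. Irradiated at H = 30 J/cm² after 60 min dark preincubation, then kept dark at 37 °C for 20−24 h. Growth inhibition by turbidity versus growth control, blanks subtracted. ≥10 concentrations in biological triplicate.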

[25] = tested on: T-24; experiment: Phototoxicity against human T24 cells assessed as reduction in cell growth preincubated with compound for 24 hrs followed by green light irradiation at 519 nm for 22 mins 23 sec and measured after 48 hrs by SRB assay; type: functional, cell-based; settings: T-24, light or radiation study
How it was run: (§7)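 Cells (A549 2000, AGS 2500, T24 1500 per well) seeded in Opti-MEM with 2.4% FCS and dosed 24 h later at six concentrations, 25.0−0.3 μM. After a further 24 h, fresh medium was added and cells got green light (519±33 nm, 30.0 J/cm²). Then 48 h at 37 °C, 5% CO2. Read-out by TCA fixation, SRB stain and absorbance at 540 nm. EC50 from Hill fit with 95% CI.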

[26] = tested on: AGS; experiment: Phototoxicity against human AGS cells assessed as reduction in cell growth preincubated with compound for 24 hrs followed by green light irradiation at 519 nm for 22 mins 23 sec and measured after 48 hrs by SRB assay; type: functional, cell-based; settings: light or radiation study; how it was run: as §7
[27] = tested on: A549; experiment: Phototoxicity against human A549 cells assessed as reduction in cell growth preincubated with compound for 24 hrs followed by green light irradiation at 519 nm for 22 mins 23 sec and measured after 48 hrs by SRB assay; type: functional, cell-based; settings: A549, light or radiation study; how it was run: as §7

SMILES: Cc1cc(O)c2c(c1)C(=O)c1cc(O)cc(O)c1C2=O [EMODIN]
- MIC [1]: > 92 µM
- Ratio EC50 [2]: >16
- EC50 [3]: 1.7 µM
- EC50 [4]: 1.5 µM
- EC50 [5]: 19 µM
- MIC [6]: 11.1 µM
- EC50 [7]: > 25 µM
- MIC [8]: 11.1 µM
- MIC [9]: > 92 µM
- MIC [10]: > 92 µM
- MIC [11]: > 92 µM
- MIC [12]: 1.85 µM
- EC50 [13]: 2.9 µM
- MIC [14]: 0.37 µM
- MIC [15]: 46 µM
- EC50 [16]: > 25 µM
- Ratio EC50 [17]: 7
- MIC [18]: 2.78 µM
- Ratio EC50 [19]: >15
- MIC [20]: > 92 µM
- MIC [21]: 1.85 µM

SMILES: Cc1cc(O[C@@H]2O[C@H](CO)[C@@H](O)[C@H](O)[C@H]2O)c2c(c1)C(=O)c1cc(O)cc(O)c1C2=O
- MIC [1]: > 115 µM
- MIC [22]: > 115 µM
- EC50 [3]: > 25 µM
- EC50 [4]: > 25 µM
- EC50 [5]: > 25 µM
- MIC [23]: > 115 µM
- EC50 [7]: > 25 µM
- MIC [24]: > 115 µM
- MIC [11]: > 115 µM
- EC50 [13]: > 25 µM
- EC50 [16]: > 25 µM
- MIC [20]: > 115 µM

SMILES: COc1c(O)c(O)c2c(c1O)C(=O)c1cc(C)cc(O[C@@H]3O[C@H](CO)[C@@H](O)[C@H](O)[C@H]3O)c1C2=O
- MIC [1]: > 105 µM
- MIC [22]: > 105 µM
- EC50 [3]: > 25 µM
- EC50 [4]: > 25 µM
- EC50 [5]: > 25 µM
- MIC [23]: > 105 µM
- EC50 [7]: > 25 µM
- EC50 [25]: > 25 µM
- EC50 [26]: > 25 µM
- MIC [24]: > 105 µM
- MIC [11]: > 105 µM
- EC50 [13]: > 25 µM
- EC50 [27]: > 25 µM
- EC50 [16]: > 25 µM
- MIC [20]: > 105 µM

SMILES: O=C(N[C@H](CO)[C@H](O)c1ccc([N+](=O)[O-])cc1)C(Cl)Cl [CHLORAMPHENICOL]
- MIC [1]: 6.1 µM

— ChEMBL document CHEMBL5370587, “Fungal Anthraquinone Photoantimicrobials Challenge the Dogma of Cationic Photosensitizers” (J Nat Prod, 2023)
